Data taken from ChEMBL document CHEMBL1123419, “Synthesis and antiviral activity of sulfonamidobenzophenone oximes and sulfonamidobenzamides” (1986).
Values after ≈ are worked out from the molar mass of the structure shown.

Columns and labels:
Poliovirus 1 = assay: microbe, parasite or virus in culture; assay type: functional; conditions: Enterovirus C; read-out: ED50 (the source's name)
CV-1 = assay: Chemotherapeutic index in CV-1 cells (chemotherapeutic index=50% cytotoxic dose/50% effective dose).; assay type: functional, Cercopithecidae
How it was run: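 Index = 50% cytotoxic dose / 50% plaque-inhibition dose. For cytotoxicity, 200 cells/mL in suspension were mixed with 10% FBS MEM carrying serial compound dilutions and incubated 7 days at 37 °C under 5% CO2. Colonies were stained with 1% crystal violet and counted, and the 50% cytotoxic dose was read from the dose-response curve.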

Enterovirus [1] = assay: Antiviral activity against rhinovirus 1A using plaque-inhibition assay; assay type: functional; conditions: read-out: ED50 (the source's name)
How it was run: (§1)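 Plaque reduction: confluent monolayers were infected with 100-200 PFU. Hela (Ohio) cells were used for rhinoviruses 10 and 1A and coxsackieviruses B4 and A9, CV-1 for poliovirus type 1 Mahoney, and LLC-MK2 for enterovirus 70. Cells were overlaid with 2.0% agar in MEM plus 4% FBS containing serial compound concentrations. Incubation was 37 °C for polio/coxsackie and 33 °C for rhino/enterovirus, with a neutral red (0.004%) second overlay. ED50 was taken from the dose-response curve.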

Enterovirus [2] = assay: Antiviral activity against rhinovirus 10 using plaque-inhibition assay; assay type: functional; conditions: read-out: ED50 (the source's name)
How it was run: as §1

Row | Compound | EC50 (Poliovirus 1) [µg/mL] | Chemotherapeutic index (CV-1) | EC50 (Enterovirus [1]) [µg/mL] | EC50 (Enterovirus [2]) [µg/mL]
1 | CC(C)S(=O)(=O)Nc1cccc(C(=O)Nc2ccccc2C(F)(F)F)c1 | 0.6 (≈ 1.55 µM) | – | – | –
2 | CC(C)S(=O)(=O)Nc1cccc(C(=O)Nc2ccc(Cl)cc2)c1 | 1.2 (≈ 3.4 µM) | – | – | –
3 | CN(C)S(=O)(=O)Nc1ccc(C(=O)Nc2ccccc2Cl)cc1 | 6.2 (≈ 17.5 µM) | – | – | –
4 | CCCCc1ccc(NC(=O)c2ccc(NS(=O)(=O)C(C)C)cc2)cc1 | 0.16 (≈ 0.427 µM) | – | – | –
5 | CN(C)S(=O)(=O)Nc1ccc(C(=O)Nc2ccc(I)cc2)cc1 | 0.3 (≈ 0.674 µM) | 5 | 0.3 (≈ 0.674 µM) | –
6 | CN(C)S(=O)(=O)Nc1ccc(C(=O)Nc2ccccc2)cc1 | 3 (≈ 9.39 µM) | – | – | –
7 | CC(C)S(=O)(=O)Nc1cccc(C(=O)NCc2ccco2)c1 | > 50 | – | – | –
8 | CN(C)S(=O)(=O)Nc1cccc(NC(=O)c2ccccc2)c1 | 20 (≈ 62.6 µM) | – | – | –
9 | CC(C)S(=O)(=O)Nc1cccc(C(=O)NC(C)(C)C)c1 | > 50 | – | – | –
10 | O=C(Nc1ccccc1)c1cccc(NS(=O)(=O)c2ccccc2)c1 | 17 (≈ 48.2 µM) | – | – | –
11 | CN(C)S(=O)(=O)Nc1ccc(C(=O)Nc2cccc(Br)c2)cc1 | 5 (≈ 12.6 µM) | – | – | –
12 | CSc1ccc(/C(=N\O)c2cccc(NS(=O)(=O)N(C)C)c2)cc1 | 0.32 (≈ 0.876 µM) | 9 | – | 0.26 (≈ 0.711 µM)
13 | COc1ccc(/C(=N/O)c2cccc(NS(=O)(=O)N(C)C)c2)c(OC)c1 | 19.5 (≈ 51.4 µM) | 1.8 | – | 4 (≈ 10.5 µM)
14 | CC(C)S(=O)(=O)Nc1cccc(C(=O)Nc2ccccc2N)c1 | > 50 | – | – | –
15 | CN(C)S(=O)(=O)Nc1cccc(C(=O)Nc2ccc(Br)cc2)c1 | 1.7 (≈ 4.27 µM) | – | – | –
16 | CN(C)S(=O)(=O)Nc1ccccc1C(=O)Nc1ccccc1 | 25 (≈ 78.3 µM) | – | – | –
17 | Cc1ccc(/C(=N\O)c2cccc(NS(=O)(=O)N(C)C)c2)cc1 | 0.44 (≈ 1.32 µM) | 86 | – | 0.41 (≈ 1.23 µM)
18 | CN(C)S(=O)(=O)Nc1ccc(C(=O)Nc2ccc(C(C)(C)C)cc2)cc1 | 0.12 (≈ 0.32 µM) | – | – | –
19 | CC(C)S(=O)(=O)Nc1cccc(C(=O)Nc2nccs2)c1 | 25 (≈ 76.8 µM) | – | – | –
20 | COc1cccc(/C(=N\O)c2cccc(NS(=O)(=O)N(C)C)c2)c1 | 0.34 (≈ 0.973 µM) | 74 | – | 0.41 (≈ 1.17 µM)

Row | Compound | EC50 (Poliovirus 1) [µg/mL] | Chemotherapeutic index (CV-1) | EC50 (Enterovirus [1]) [µg/mL] | EC50 (Enterovirus [2]) [µg/mL]
21 | CC(C)S(=O)(=O)n1c(N)nc2ccc(/C(=N/O)c3ccccc3)cc21 [ENVIROXIME] | 0.032 (≈ 0.0893 µM) | – | – | 0.024 (≈ 0.067 µM)
22 | CCc1ccc(NC(=O)c2ccc(NS(=O)(=O)N(C)C)cc2)cc1 | 0.36 (≈ 1.04 µM) | 10 | 0.2 (≈ 0.576 µM) | –
23 | CCCCCCc1ccc(NC(=O)c2ccc(NS(=O)(=O)N(C)C)cc2)cc1 | 0.16 (≈ 0.396 µM) | 11 | 0.24 (≈ 0.595 µM) | –
24 | CN(C(=O)c1ccc(NS(=O)(=O)N(C)C)cc1)c1ccc(Cl)cc1 | > 25 | – | – | –
25 | O=C(Nc1ccccc1)c1cccc(NS(=O)(=O)N2CCCCC2)c1 | 11 (≈ 30.6 µM) | – | – | –
26 | CC(C)S(=O)(=O)n1c(N)nc2ccc(/C(=N\O)c3ccccc3)cc21 [ZINVIROXIME] | 0.14 (≈ 0.391 µM) | 61 | – | 0.24 (≈ 0.67 µM)
27 | CCOc1ccc(/C(=N\O)c2cccc(NS(=O)(=O)N(C)C)c2)cc1 | 5.5 (≈ 15.1 µM) | – | – | –
28 | CS(=O)(=O)Nc1cccc(C(=O)Nc2ccccc2)c1 | > 50 | – | – | –
29 | CC(C)S(=O)(=O)Nc1cccc(/C(=N/O)c2ccc(CO)cc2)c1 | – | – | – | 0.39 (≈ 1.12 µM)
30 | CN(C)S(=O)(=O)Nc1ccc(Cl)c(C(=O)Nc2ccc(Cl)cc2)c1 | > 50 | – | – | –
31 | COc1ccc(/C(=N\O)c2cccc(NS(=O)(=O)N3CCCC3)c2)cc1 | 1.1 (≈ 2.93 µM) | – | – | –
32 | CC(C)S(=O)(=O)Nc1cccc(C(=O)Nc2ccc(Br)cc2)c1 | 0.7 (≈ 1.76 µM) | – | – | –
33 | CC(=O)c1ccccc1NC(=O)c1cccc(NS(=O)(=O)C(C)C)c1 | 5 (≈ 13.9 µM) | – | – | –
34 | CN(C)S(=O)(=O)Nc1cccc(/C(=N/O)c2ccc(Cl)cc2)c1 | 0.46 (≈ 1.3 µM) | 26 | – | 0.53 (≈ 1.5 µM)
35 | CN(C)S(=O)(=O)Nc1cccc(C(=O)NC2CCCCC2)c1 | 28 (≈ 86 µM) | – | – | –
36 | CN(C)S(=O)(=O)Nc1ccc(C(=O)Nc2ccc(C(F)(F)F)cc2)cc1 | 0.18 (≈ 0.465 µM) | 19 | 0.17 (≈ 0.439 µM) | –
37 | CCCCc1ccc(NC(=O)c2cccc(NS(=O)(=O)C(C)C)c2)cc1 | 0.42 (≈ 1.12 µM) | – | – | –
38 | CC(C)S(=O)(=O)Nc1cccc(C(=O)NC(c2ccccc2)c2ccccc2)c1 | > 50 | – | – | –
39 | COC(=O)c1ccc(NC(=O)c2cccc(NS(=O)(=O)C(C)C)c2)cc1 | 4 (≈ 10.6 µM) | – | – | –
